Paper PMC8158046 (Oncoimmunology, 2021)
Each block holds one substance with its values, some of them ahead of it. Positions of bridges follow the written chain, without caps; N, C: chain ends. Chains are numbered I, II in the order given. No end group written: not given here.

Key:
MDA-MB-231 cells = assay: Tumor cell density by inverted microscope, MDA-MB-231; format: cell-based, human; conditions: 10 μg/ml; for effect on MDA-MB-231 tumor cells in the absence of PBMCs: monolayer without PBMC, microscope
How it was run: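 Tumor cells (MDA-MB-231 or MDA-MB-468, 4x10^5/2 ml) were plated overnight, then cultured with or without donor PBMCs (2x10^6/ml). Test compound or scrambled peptide was added at 10 µg/ml at 37°C, 5% CO2. Wells were washed once with PBS and cell density was documented by inverted light microscopy.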

CD45 receptor [1] = target: T1, CD45 receptor (Homo sapiens, UniProt P08575); format: cell-based; conditions: CD45 blocked with monoclonal antibody and blocking peptide, n = 5
T1 sequence (P08575 195-577 limits assumed): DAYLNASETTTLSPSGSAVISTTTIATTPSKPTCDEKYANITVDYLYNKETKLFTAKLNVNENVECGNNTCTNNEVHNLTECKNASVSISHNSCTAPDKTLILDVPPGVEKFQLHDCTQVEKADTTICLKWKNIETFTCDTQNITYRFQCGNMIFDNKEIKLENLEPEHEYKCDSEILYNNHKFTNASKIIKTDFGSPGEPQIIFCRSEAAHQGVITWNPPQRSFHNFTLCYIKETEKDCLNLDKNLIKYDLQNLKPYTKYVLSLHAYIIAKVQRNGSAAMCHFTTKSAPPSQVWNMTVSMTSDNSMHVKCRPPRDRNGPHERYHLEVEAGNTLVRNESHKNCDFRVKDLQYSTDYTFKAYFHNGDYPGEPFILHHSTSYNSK

[2] = tested on: MCF-10A normal breast cells; assay: MCF-10A cell killing by FACS; format: cell-based, human; conditions: for spontaneous cell apoptosis (killing) of MCF-10A cells: 10 μg/ml, 4–6 days, PBMC+MCF-10A, N = 3, mean ± SD
How it was run: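 MCF-10A cells were co-cultured with donor PBMCs (2x10^6/ml) plus test compound or scrambled peptide at 37°C, 5% CO2. Adherent cells were then detached. Anti-CD45 staining was used to exclude leukocytes, and apoptosis in the gated CD45-negative cells was measured by Annexin V/PI flow cytometry.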

[3] = tested on: PBMCs from healthy female donors co-cultured with MDA-MB-231; assay: FACS of activated PBMC sub-populations in co-cultures with MDA-MB-231; format: cell-based, human
How it was run: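 Lymphocytes were recovered from tumor/PBMC co-cultures; samples with >98% CD45+ cells were used. Cells (0.5x10^6/50 µl PBS) were stained for CD4, CD8, CD56, NKG2D, CD14, CD69, CD57 and CD137. Gated live cells were analysed by flow cytometry; mean ± SD reported, ANOVA with Tukey-Kramer.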

CD45 signaling pathway [4] = format: cell-based, human; conditions: incubated with C24D for 5 to 24 hours, 5 separate experiments
CD45 receptor [5] = target: T2, CD45 receptor (Homo sapiens, UniProt P08575); format: in vitro ADME; conditions: 1.5 μM C24D, 3 hours after adding, ELISA read-out
T2 sequence (P08575 26-1306): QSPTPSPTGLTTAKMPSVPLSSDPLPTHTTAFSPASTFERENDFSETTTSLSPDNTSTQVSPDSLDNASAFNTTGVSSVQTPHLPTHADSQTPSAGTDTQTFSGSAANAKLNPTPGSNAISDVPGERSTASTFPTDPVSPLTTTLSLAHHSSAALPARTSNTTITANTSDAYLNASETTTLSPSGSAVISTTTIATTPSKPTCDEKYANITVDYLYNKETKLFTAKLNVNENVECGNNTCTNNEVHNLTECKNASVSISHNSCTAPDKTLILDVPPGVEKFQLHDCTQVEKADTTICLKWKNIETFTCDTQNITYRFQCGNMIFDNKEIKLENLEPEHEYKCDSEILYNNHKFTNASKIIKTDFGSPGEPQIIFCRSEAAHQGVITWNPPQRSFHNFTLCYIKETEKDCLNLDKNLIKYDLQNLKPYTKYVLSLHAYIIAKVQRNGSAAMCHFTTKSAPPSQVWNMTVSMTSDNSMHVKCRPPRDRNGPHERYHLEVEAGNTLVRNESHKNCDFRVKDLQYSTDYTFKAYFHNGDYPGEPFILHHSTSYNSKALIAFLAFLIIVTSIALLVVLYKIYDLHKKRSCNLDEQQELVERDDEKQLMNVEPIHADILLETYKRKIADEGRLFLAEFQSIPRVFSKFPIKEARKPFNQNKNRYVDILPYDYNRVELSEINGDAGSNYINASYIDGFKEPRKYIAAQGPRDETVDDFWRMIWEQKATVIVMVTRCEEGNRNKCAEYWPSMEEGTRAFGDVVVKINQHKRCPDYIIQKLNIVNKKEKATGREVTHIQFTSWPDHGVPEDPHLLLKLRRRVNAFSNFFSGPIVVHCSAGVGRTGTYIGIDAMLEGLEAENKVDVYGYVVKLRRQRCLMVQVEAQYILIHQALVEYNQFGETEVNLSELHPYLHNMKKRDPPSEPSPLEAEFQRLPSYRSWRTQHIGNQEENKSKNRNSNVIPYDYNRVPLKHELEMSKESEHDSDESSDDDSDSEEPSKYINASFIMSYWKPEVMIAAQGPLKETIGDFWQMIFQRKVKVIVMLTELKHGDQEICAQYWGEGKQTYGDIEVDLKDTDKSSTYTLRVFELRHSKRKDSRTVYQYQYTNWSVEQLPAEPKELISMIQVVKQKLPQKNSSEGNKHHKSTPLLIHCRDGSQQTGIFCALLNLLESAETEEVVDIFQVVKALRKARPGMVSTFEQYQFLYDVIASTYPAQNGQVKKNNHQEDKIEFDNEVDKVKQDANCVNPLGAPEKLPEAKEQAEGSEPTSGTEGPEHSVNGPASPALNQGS

CD45 signaling pathway [6] = assay: CD45 signal transduction by western blot, PBMC/MDA-MB-231 co-cultures; format: cell-based, human; conditions: 10 µg/ml, n = 9, p <0.27
[7] = tested on: PBMCs co-cultured with MCF-10A; assay: Cytokine secretion in co-cultures of MCF-10A normal breast cells and PBMCs; format: cell-based, human; conditions: MCF-10A/PBMC co-culture after C24D, n = 3
How it was run: (§1)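 Target cells (MDA-MB-231, MDA-MB-468 or DMEM/10% FCS-grown MCF-10A; 4x10^5/2 ml) were plated overnight. PBMCs (2x10^6/ml, RPMI with 5% AB serum) were added, with test compound added at once (0.1–60 µg/ml) and scrambled peptide as control, at 37°C, 5% CO2. Supernatants were cleared (1200 rpm, 10 min) and stored at −80°C. IFNγ, TNFα, IL-2 and IL-1β were measured by ELISA.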

MDA-MB-231 xenograft = assay: MDA-MB-231 tumor xenograft in nude mice given human PBMCs; format: in vivo, BALB/C nude mice; conditions: for increase in human IFN-γ secretion in serum versus S-C24D group: 13 days after PBMC administration, p <0.05
How it was run: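 Female BALB/c nude mice (5–6 weeks) received 4x10^6 MDA-MB-231 cells s.c. in the right flank. At ~100 mm3 (day 6) they were randomized. Human PBMCs from 2 female donors were pre-incubated 5 min with test compound, scrambled peptide or PBS, then given IV. Treatment (60 or 300 µg/mouse in 200 µl PBS) followed IV twice weekly for 2 weeks. At 13 days, serum human IFNγ was measured. Paraffin tumor sections (pH 6 retrieval) were immunostained for CD45, activated CD56, CD8 and cleaved caspase-3, and 5 fields/slide on 5 slides were quantified.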

CD45 signaling pathway [8] = assay: CD45 signal transduction by intracellular FACS, PBMC/MDA-MB-231 co-cultures; format: cell-based, human; conditions: PBMCs co-cultured with MDA-MB-231 for 24hs, C24D for 15 minutes
How it was run: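 PBMCs (2x10^6/ml, RPMI with 5% AB serum) were co-cultured for 24 h at 37°C, 5% CO2 with MDA-MB-231 cells pre-plated overnight (4x10^5/2 ml). Test compound was then added for 15 minutes. Phosphorylation was read by FACS in live PBMCs and normalized to the scrambled-peptide control.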

[9] = Stability in human whole blood; format: in vitro ADME
[10] = tested on: PBMCs co-cultured with MDA-MB-231; assay: Cytokine secretion by ELISA in supernatants of PBMC/MDA-MB-231 co-cultures; format: cell-based, human
How it was run: as §1

CD45 receptor [11] = target: T1, CD45 receptor; assay: FACS analysis of C24D binding to PBMC sub-populations
CD45 signaling pathway [12] = assay: Protein phosphorylation by western blot in fresh PBMCs from TNBC patients; format: cell-based, human; conditions: fresh PBMCs from 5 TNBC patients, C24D 5 to 60 minutes, mean ± SD
How it was run: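 PBMCs were lysed in buffer containing phosphatase inhibitors (NaF, Na3VO4, β-glycerophosphate), freeze-thawed once and cleared at 14,000 rpm. Lysates were run on 10% SDS-PAGE and blotted for phospho-Lck Y505, phospho-Lck Y394, phospho-VAV-1 Y174 and phospho-ZAP70 Y493, with GAPDH as loading control. Bands were quantified by infrared imaging, normalized to control, and reported as mean ± SD.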

[13] = 10 μg/ml C24D added to co-cultures
[14] = 10 μg/ml C24D, PBMCs from 11 healthy female donors, mean ± SD

IFN-γ in supernatants of co-cultures with blocked CD45 receptor (CD45 receptor [1]): 108 ± 20 pg/mL
Substance: CG-PPRIHPLKRISRTRLPRLHRPFHIS [S-C24D, reference compound]
effect on MDA-MB-231 tumor cells in the absence of PBMCs (MDA-MB-231 cells): no effect | spontaneous cell apoptosis (killing) of MCF-10A cells [2]: 7.25 ± 2.34%

decrease of binding to CD45 in the presence of human plasma (CD45 receptor [5]): 20% | IFN-γ in supernatants of co-cultures with blocked CD45 receptor (CD45 receptor [1]): 107 ± 27 pg/mL | half-life [9]: 2.75 h | percentage of C24D binding to CD16 after exposure to tumor cells (CD45 receptor [11]): not affected | percentage of CD45+ gated PBMCs that bind C24D (double staining) (CD45 receptor [11]; anti CD45 monoclonal antibody (CD45-APC) and C24D-Alexa-488 conjugated peptide): 100% | effect of C24D treatment on C24D binding to CD8 and NKG2D sub-populations exposed to MDA-MB-231 (CD45 receptor [11]; p <0.05): reversed the decrease
Substance: I: CGHHLLRPRRRKRPHSIPTPILIFRSP / II: CGHHLLRPRRRKRPHSIPTPILIFRSP (disulfide I:1-II:1) [C24D]
CD57 expression [3, 13]: not influenced | percentage of NKG2D+ and CD45RO+ cells [3, 13]: not influenced | percentage of CD4+/CD69+ cells [3, 14]: 4.1 ± 1.58% | percentage of CD8+/CD69+ cells [3, 14]: 33.23% | Lck, ZAP70 and VAV-1 activation in fresh PBMCs from healthy donors in the absence of tumors (CD45 signaling pathway [4]): no effect | phosphorylation of Lck Y394 (CD45 signaling pathway [6]): increased, but not significant statistically | TNF-α concentration [7]: 5.6 ± 0.2 pg/mL | tumor cell apoptosis (Cleaved Caspase-3 immunofluorescence) (MDA-MB-231 xenograft; 60 μg (p <0.0013) and 300 μg (p <0.049) per mouse): significant increase | increase in human IFN-γ secretion in serum versus S-C24D group (MDA-MB-231 xenograft; 60 μg per mouse): 68% | increase in human IFN-γ secretion in serum versus S-C24D group (MDA-MB-231 xenograft; 300 μg per mouse): 82% | infiltration of human CD45+ cells in the tumor (immunofluorescence) (MDA-MB-231 xenograft; 60 and 300 μg doses vs S-C24D, p <0.015 and p <0.023): significantly induced | tumor-infiltrating NK (activated CD56+) cells (immunofluorescence) (MDA-MB-231 xenograft; 60 or 300 μg per mouse, p <0.011 and p <0.042): significant increase | tumor-infiltrating human CD8 T cells (immunofluorescence) (MDA-MB-231 xenograft; 60 or 300 μg per mouse, p <0.07 and p <0.1): non-significant | phosphorylation of Y394 in Lck (CD45 signaling pathway [8]; n = 3): increase | increase of the phosphorylation of VAV-1 versus control (CD45 signaling pathway [8]; n = 3, mean ± SD): 36.2 ± 4.0% | increase of the phosphorylation of Y493 in ZAP70 versus control (CD45 signaling pathway [8]; n = 3, mean ± SD): 50.13 ± 10.2% | tumor apoptosis seen by microscope in PBMC/MDA-MB-231 co-cultures (MDA-MB-231 cells; PBMCs from healthy donors): massive tumor apoptosis | effect on MDA-MB-231 tumor cells in the absence of PBMCs (MDA-MB-231 cells): no effect | spontaneous cell apoptosis (killing) of MCF-10A cells [2]: 6.47 ± 0.94% | killing in MCF-10A and PBMCs co-cultures ([2]; treatment with C24D): failed to induce killing | increase in secretion of IL-2 ([10]; C24D 4–6 days, MDA-MB-231/PBMC co-cultures, n = 7, p < 0.0007): 92.2% | increase in secretion of TNF-α ([10]; C24D 4–6 days, MDA-MB-231/PBMC co-cultures, n = 7, p < 0.04): 98% | increase in secretion of IFN-γ ([10]; C24D 4–6 days, MDA-MB-231/PBMC co-cultures, n = 8, p <0.03): 90% | cytokine secretion (IFNγ, IL-2, TNFα, IL-1β) in PBMCs alone ([10]; C24D added to PBMCs alone, no tumor cells): No effect | secretion of IL-1β by monocytes ([10]; C24D added to co-cultures): non-significant effect | leukocyte sub-populations that bound C24D (CD45 receptor [11]; PBMCs from healthy female donors, C24D conjugated to Alexa-488 dye): all 9 of the tested T, NK and monocyte sub-populations bound C24D | phosphorylation of Lck Y394 after addition of C24D, normalized to control (CD45 signaling pathway [12]): 117.4 ± 36.2% | phosphorylation of Lck Y505 after addition of C24D, normalized to control (CD45 signaling pathway [12]): 79.2 ± 3.6% | phosphorylation of VAV-1 after addition of C24D, normalized to control (CD45 signaling pathway [12]): 88.4 ± 26.9% | phosphorylation of ZAP70 Y493 after addition of C24D, normalized to control (CD45 signaling pathway [12]): 116.4 ± 10.4%
